# Reference: paper PMC7740640 (Xenobiotica; the fate of foreign compounds in biological …, 2020)
# Values joined by “and” are separate entries in the source; they are usually repeats but may differ in a detail not shown here. Identical values can stand only once.
# What was measured:
# CYP1A2 [1] = target: T1, CYP1A2 (Homo sapiens, UniProt P05177); assay: C152 metabolism; format: in vitro ADME
# T1 sequence (P05177 2-516 limits assumed): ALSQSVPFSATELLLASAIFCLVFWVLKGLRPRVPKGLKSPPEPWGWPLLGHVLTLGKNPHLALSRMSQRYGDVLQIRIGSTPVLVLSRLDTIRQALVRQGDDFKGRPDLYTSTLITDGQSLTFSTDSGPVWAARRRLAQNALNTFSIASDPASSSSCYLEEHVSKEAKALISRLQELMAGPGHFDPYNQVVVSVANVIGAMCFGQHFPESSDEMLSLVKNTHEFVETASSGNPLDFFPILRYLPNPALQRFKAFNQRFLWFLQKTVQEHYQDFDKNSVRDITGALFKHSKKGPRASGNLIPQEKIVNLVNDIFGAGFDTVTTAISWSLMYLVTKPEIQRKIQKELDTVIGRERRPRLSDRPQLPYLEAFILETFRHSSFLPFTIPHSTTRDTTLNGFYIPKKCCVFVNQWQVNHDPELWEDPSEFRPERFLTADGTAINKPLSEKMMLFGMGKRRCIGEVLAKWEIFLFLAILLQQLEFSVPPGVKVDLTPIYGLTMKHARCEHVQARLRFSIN
# CYP1A2 [2] = target: T1, CYP1A2; assay: Formation of C151 from C152; format: in vitro ADME; settings: SS(1A2)
# Method in brief: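 Probes hold 5–20 pmol P450 in 0.1 M Na-HEPES pH 7.4 with 60 mM KCl. C152 added from 0.5 or 4 mM acetone stock; reaction started with 500 μM NADPH (final), run 5 min at 30 °C with shaking. Quenched with isopropanol containing phenacetin internal standard, then centrifuged. C151 quantified by reverse-phase LC with ESI-positive MRM MS/MS (m/z 230.16→157.2). Michaelis–Menten or Hill fit; normalized per P450 (Supersomes) or CPR (HLM).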
smiles,measurement,setting,value
"CN(C)c1ccc2c(C(F)(F)F)cc(=O)oc2c1 [C152, 7-Dimethylamino-4-trifluromethylcoumarin]",Specific rate,"CYP1A2 [1]; CYP1A2, at 30 μM C152, calculated from fit parameters",4.5 min⁻¹
same,Specific rate,"CYP1A2 [1]; CYP1A2, at saturation (Vmax in Supersomes)",5.0 min⁻¹
same,C151 formed (both methods: LC-MS/MS and scanning fluorimetry),"CYP1A2 [1]; CYP1A2, fraction in total rate of C152 metabolism",20–25%
same,"Vmax (C152 metabolism, fluorimetric assay)","CYP1A2 [1]; SS(1A2), mol C152 per mol P450 per min",5.0 ± 1.1 min⁻¹
same,"Fraction of C151 formed, Fluorimetry","CYP1A2 [1]; SS(1A2), scanning fluorimetry with PCA",26±7%
same,Km,"CYP1A2 [1]; read-out: KM or S50 (C152 metabolism, fluorimetric assay), SS(1A2), Michaelis-Menten fit, 30 °C, pH 7.4",2.9 ± 1.7 µM
same,"Fraction of C151 formed, LC-MS",CYP1A2 [2]; C151 formed over total C152 metabolized,20% and 20±2%
same,"Vmax (Formation of C151, LC-MS)",CYP1A2 [2]; mol C151 formed per mol P450 per min,0.98 ± 0.12 min⁻¹
same,Km,"CYP1A2 [2]; read-out: KM or S50 (Formation of C151, LC-MS), Michaelis-Menten fit",1.7 ± 0.6 µM
